ATG4B inhibitor: ATG4B protease inhibitors, primary screen, biochemical, fluorescence, uHTS; Cysteine protease ATG4B (Homo sapiens), Q9Y4P1; AID 504462, 2011; ATG4B cleavage of LC3-PLA2, NBD-HPC fluorescence, 1 h; hit rate 0.51% among 340,000; inhibition, % at 8.33 µM; in the data active means inhibition above about 40%
Target sequence (Q9Y4P1 whole entry, looked up): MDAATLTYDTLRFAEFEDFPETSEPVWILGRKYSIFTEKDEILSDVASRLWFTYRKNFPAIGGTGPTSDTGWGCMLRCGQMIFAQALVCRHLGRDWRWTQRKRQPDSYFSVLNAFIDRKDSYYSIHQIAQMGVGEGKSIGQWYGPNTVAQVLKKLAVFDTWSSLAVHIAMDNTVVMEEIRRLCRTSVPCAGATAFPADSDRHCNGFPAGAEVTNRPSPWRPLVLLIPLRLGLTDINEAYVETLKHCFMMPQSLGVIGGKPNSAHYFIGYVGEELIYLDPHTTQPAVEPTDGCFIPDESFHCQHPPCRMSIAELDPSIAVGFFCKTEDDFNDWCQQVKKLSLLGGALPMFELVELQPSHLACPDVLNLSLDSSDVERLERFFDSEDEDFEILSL
MBD2 DNA inh: inhibitors of MBD2 binding to methylated DNA, primary screen, biochemical, TR-FRET, DNA-binding domain, human; Methyl-CpG-binding domain protein 2 (Homo sapiens), Q9UBB5; MBD2 binding to methylated oligonucleotide; inhibition, % at 4.4 µM; hit rate 0.31% among 370,000; in the data active means inhibition above about 13%
CSN inh: inhibitors of CSN-mediated cullin deneddylation, primary screen, biochemical, fluorescence polarization, uHTS | hit rate 0.38% among 360,000 | inhibition, % at 12.5 µM | Purified CSN, SCF-Nedd8-OG deneddylation;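 active means pattern-corrected inhibition above about 35%, with an unprinted fluorescence ratio check between 0.5 and 1.5, limit read from the data, passing the limit was not always enough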
Target sequence (Q92905 whole entry, looked up, one chain of several): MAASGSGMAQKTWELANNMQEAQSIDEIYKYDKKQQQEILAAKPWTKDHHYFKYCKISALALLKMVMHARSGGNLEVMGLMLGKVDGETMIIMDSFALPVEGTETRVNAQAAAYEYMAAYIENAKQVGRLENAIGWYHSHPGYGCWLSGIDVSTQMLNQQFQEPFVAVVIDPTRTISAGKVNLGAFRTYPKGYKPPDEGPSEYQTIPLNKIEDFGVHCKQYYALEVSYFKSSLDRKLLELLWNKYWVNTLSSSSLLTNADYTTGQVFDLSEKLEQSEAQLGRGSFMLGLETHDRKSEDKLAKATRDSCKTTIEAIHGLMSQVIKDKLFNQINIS
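Material: human Csn5 produced in HEK293T cells; Input: enzyme 0.24 nM; Reagent: SCFSkp2-Nedd8OG substrate at 10 nM final; Dosing: 12.5 µM compound; Incubation: 90 min reaction at room temperature; Detection: fluorescence polarization of the substrate; Evaluation: % inhibition of substrate cleavage by Csn5; Control set: substrate-only high control, full reaction low control.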
UHRF1 binding: UHRF1 methylated DNA binding inhibitors, primary screen, counter-screen for MBD2 inhibitor project, biochemical, TR-FRET, human UHRF1, single concentration | AID 687016, 2013 | inhibition, % at 4.4 µM | hit rate 0.75% among 370,000 | UHRF1 binding to methylated oligo | E3 ubiquitin-protein ligase UHRF1 (Homo sapiens), Q96T88; in the data active means inhibition above about 21%;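 further: UHRF1 SRA domain binding a hemimethylated CpG hairpin DNA probe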
rCAG RNA binder: binders of r(CAG) RNA repeats, primary screen, biochemical, fluorescence | r(CAG) RNA repeat, TO-PRO-1 dye displacement fluorescence | inhibition, % at 3 µM | hit rate 1.3% among 370,000;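 active means inhibition above the plate cutoff, the mean of all test compounds on that plate plus 3 SD, cut at about 35% in these data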;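 further: higher means more dye released from RNA so lower well fluorescence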
LEDGF integ inh: blockers of LEDGF/p75-dependent integrase strand transfer – biochemical, TR-FRET, high throughput, primary screen; TR-FRET IN-LEDGF/p75 DNA integration, Eu/Cy5; inhibition, % at 3.7 µM; hit rate 0.64% among 370,000;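 active means inhibition above the screen-wide mean plus 3 SD, cut at about 13% in these data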;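 further: signal is the Cy5 over europium emission ratio at 671 and 618 nm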
rCAG binder conf: small molecules binding CAG repeat RNA – biochemical, fluorescence, confirmation; shares compounds with rCAG RNA binder; AID 652065, 2013; hit rate 70% among 4,300; r(CAG) RNA repeat, TO-PRO-1 dye displacement fluorescence; inhibition, % at 3 µM;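 active means inhibition above a per-plate cutoff, the mean inhibition of sample wells plus 3 SD, cut at about 35% in these data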;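 further: loss of TO-PRO-1 fluorescence as compound displaces dye from 1x1 AA loop RNA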
dCAG dye counter: displacement of TO-PRO-1 from CAG DNA duplex, counter-screen for rCAG RNA repeat binder project, biochemical, fluorescence, TO-PRO-1 dye, d(CAG) DNA oligo. shares compounds with rCAG RNA binder. d(CAG) DNA oligo TO-PRO-1 dye displacement. inhibition, % at 3 µM. hit rate 94% among 4,300. AID 652068, 2013;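 active means inhibition above its plate's cutoff, the mean test-well inhibition plus 3 SD, cut at about 4.8% in these data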;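 further: hits displace the dye from DNA and so lower well fluorescence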
DNA CAG DR: inhibitors of DNA CAG/GTC TO-PRO-1 complex, dose response, counter-screen for rCAG RNA repeat binder project, biochemical, fluorescence, TO-PRO-1 dye | IC50, µM | DNA CAG/GTC duplex TO-PRO-1 dye displacement fluorescence | shares compounds with rCAG RNA binder | AID 686960, 2013 | hit rate 20% among 250; in the data active means IC50 below about 10 µM
Of the large screens only hits and unclear results are named; the others gave an inactive call (follow-up assays come after a bar, where shown). The list is not random: actives were taken first. Their share in the collection is about 3.1%.

Cc1cccc(Nc2nc(N)nc(N)c2N=O)c1	none
CC1(C(=O)NS(=O)(=O)c2ccc3c(c2)CCO3)CCN1C(=O)C1(c2ccc(Cl)cc2)CC1 (stereo unspecified)	none (no result: ATG4B inhibitor)
O=[N+]([O-])c1cccc(-c2ccc(/C=N/NC(=S)Nc3cccc(F)c3)o2)c1	rCAG RNA binder 39 | rCAG binder conf inactive | dCAG dye counter 13
CCCCCCCCCC(=O)N1c2ccccc2NC(=O)C1CC(=O)Nc1ccc(C(=O)O)cc1 (stereo unspecified)	rCAG RNA binder 74 | rCAG binder conf 70 | dCAG dye counter 30
CCOc1ccccc1N(CC(=O)Nc1ccc(OC)c(OC)c1)S(=O)(=O)c1ccccc1	none
C[C@H]1[C@@H](C(=O)N2CCCC2)CC(=O)/C(=N/OCc2ccccc2)C[C@@H]1c1ccccc1	none (no result: ATG4B inhibitor, CSN inh)
CC(c1ccccc1)N1C(=O)c2ccc(C(=O)Nc3ccc(Br)cc3C(=O)O)cc2C1=O (stereo unspecified)	rCAG RNA binder 52.1 | rCAG binder conf 80.5 | dCAG dye counter 77.2
Cc1ccc(SCC(=O)Nc2ccc(S(=O)(=O)Nc3nccs3)cc2)cc1	rCAG RNA binder 48.7 | rCAG binder conf 50.2 | dCAG dye counter 14.6
CC(C)Oc1ccc(C(=O)Nc2ccc(NC(=O)c3ccco3)c(Cl)c2)cc1	none
NC(CCc1ccccc1)c1csc(NC(=O)Nc2cccc(Cl)c2)n1 (stereo unspecified)	rCAG RNA binder 47 (no result: ATG4B inhibitor) | rCAG binder conf 40 | dCAG dye counter 9.8
C=CCOc1ccc(C(c2c(C(=O)O)[nH]c3ccccc23)c2c(C(=O)O)[nH]c3ccccc23)cc1	rCAG RNA binder 92 | rCAG binder conf 82 | dCAG dye counter 51
Cc1ccc(C(=O)Nc2ccccc2C(=O)NC(Cc2c[nH]c3ccccc23)C(=O)O)cc1 (stereo unspecified)	rCAG RNA binder 61.0 | rCAG binder conf 62.5 | dCAG dye counter 24.1
COc1ccc(C#CCN(Cc2ccc(OC)cc2OC)C(N)=NC(=O)CCc2ccccc2)cc1	none (no result: ATG4B inhibitor, CSN inh)
CCC(NC(=O)c1ccc2c(ccn2Cc2cccc(-c3ccc(C(=O)O)cc3)c2)c1)c1ccccc1 (stereo unspecified)	rCAG RNA binder 77.2 (no result: ATG4B inhibitor, CSN inh) | rCAG binder conf 76.6 | dCAG dye counter 35.0
CC(c1ccccc1)N1C(=O)c2ccc(C(=O)Nc3ccccc3C(=O)O)cc2C1=O (stereo unspecified)	rCAG RNA binder 80.9 | rCAG binder conf 86.9 | dCAG dye counter 70.3
CC(C)CNc1cc(Cl)c(S(=O)(=O)NCC(C)C)cc1C(=O)O	rCAG RNA binder 37 | rCAG binder conf inactive | dCAG dye counter inactive
O=C(c1ccc(Br)cc1)c1coc2ccc(O)cc12	none
CC1(C(=O)NS(=O)(=O)c2cccc(Cl)c2)CCN1C(=O)Cc1ccc(-c2ccccc2)cc1 (stereo unspecified)	rCAG RNA binder 74 (no result: ATG4B inhibitor) | rCAG binder conf 68 | dCAG dye counter 29
O=C(COc1ccccc1F)Nc1cc(S(=O)(=O)Nc2cccc(Cl)c2)ccc1O	rCAG RNA binder 63.8 | rCAG binder conf 55.6 | dCAG dye counter 21.8
Cn1c(=O)c2cc(S(=O)(=O)N3CCN(c4ccccc4Cl)CC3)ccc2n(C)c1=O	none (no result: ATG4B inhibitor, CSN inh)
COc1cc(/C=C/C(=O)NC(=O)c2ccccc2O)ccc1O	none
C=CC[n+]1c(/C=C2\C=Cc3cc(C)ccc3N2CC)ccc2ccccc21	none
COC/C=C/C1=CC2=CC(=O)C(C)(OC(=O)C3CCCC3)C(=O)C2=CO1 (stereo unspecified)	UHRF1 binding 29, rCAG RNA binder 50, LEDGF integ inh 64 | rCAG binder conf inactive | dCAG dye counter 15
Cc1ccc(C)c(NC(=S)N(Cc2ccc(Cl)cc2)Cc2ccc(C(=O)O)cc2)c1	rCAG RNA binder 45 | rCAG binder conf 49 | dCAG dye counter 14
COc1ccc(-c2cc(C(=O)NC(Cc3cc4ccccc4[nH]3)C(=O)O)c(C)o2)cc1OC (stereo unspecified)	rCAG RNA binder 49 | rCAG binder conf 50 | dCAG dye counter 15
CCOc1ccc(NC(=NCc2ccc3c(c2)OCO3)SC2CC(=O)N(c3ccc(C(=O)O)cc3)C2=O)cc1 (stereo unspecified)	rCAG RNA binder 78 | rCAG binder conf 85 | dCAG dye counter 54
CCOc1ccc(-c2ccc(/C=C3/C(=N)N4C=CSC4=NC3=O)o2)c([N+](=O)[O-])c1	none
O=C(NCCN1CCC(Cc2ccccc2)CC1)C1CCCN(S(=O)(=O)c2ccccc2)C1 (stereo unspecified)	none (no result: ATG4B inhibitor, CSN inh)
COC(=O)c1cc(-c2ccc(-c3ccccc3)c(F)c2)c(=O)n2c1CCC2	none (no result: ATG4B inhibitor, CSN inh)
O=C(Cc1csc(NC(=O)Nc2cccc(Cl)c2)n1)NC1CCCC1	rCAG RNA binder 43.9 | rCAG binder conf inactive | dCAG dye counter 14.3
Cc1cc2nc(/C(C#N)=C\c3ccc(-c4ccccc4C(=O)O)o3)[nH]c2cc1C	none
COc1cccc(NC(=S)N(Cc2ccc(C(=O)O)cc2)Cc2ccc(OC)c(OC)c2)c1	none
COc1ccc([N+](=O)[O-])cc1-c1[nH]c(-c2ccc(C(=O)O)cc2)nc1-c1ccccc1	rCAG RNA binder 54.8 | rCAG binder conf 48.3 | dCAG dye counter 15.8
CCCCOc1ccc(C(=O)Nc2ccc(S(=O)(=O)Nc3onc(C)c3C)cc2)cc1	rCAG RNA binder 77.2 (no result: ATG4B inhibitor) | rCAG binder conf 53.5 | dCAG dye counter 21.0
CCN(CC)CCCNC(=O)c1cn(C(C)c2ccccc2)nn1 (stereo unspecified)	none (no result: ATG4B inhibitor, CSN inh)
Cc1ccc2c(c1)c(N=Nc1cccc(C(=O)O)c1)c(O)n2C	rCAG RNA binder 37.8 | rCAG binder conf 56.2 | dCAG dye counter 12.3 | DNA CAG DR inactive

Bioassay records: PubChem BioAssay, several laboratories
